Measured values collected from several papers.
Target: Maternal embryonic leucine zipper kinase (MELK, Homo sapiens, UniProt Q14680)

CC(C)(C)c1nc(-c2cccc(NS(=O)(=O)c3c(F)cccc3F)c2F)c(-c2ccnc(N)n2)s1 — remaining activity (enzyme activity, inhibitor, radiometric; 1 µM): 27%
C[C@H](c1ccnc(Nc2nc3ccc(-c4cc(N(C)C)ncn4)cc3[nH]2)c1)N1CCN(C(=O)CC(F)(F)F)CC1 — remaining binding (cell-free assay, competition with immobilised ligand; 0.1 µM): 100%
Cc1ccc(NC(=O)c2ccc(C)c(C(F)(F)F)c2)cc1C#Cc1nn(C2CCC(O)CC2)c2ncnc(N)c12 (centres unmarked) — remaining signal (cell-free assay; 10 µM): 23%
Cc1ncc([N+](=O)[O-])n1C(=NO)c1ccccc1C(F)(F)F — inhibition (enzyme activity, inhibitor; 10 µM): 13.9%
CC(=O)Nc1c(C(C)=O)c(=O)n(C)c2nc(-c3ccc(Cl)cc3Cl)c(-c3ccc(Cl)cc3)cc12 — remaining binding (cell-free assay, competition with immobilised ligand; 1 µM): 100%
COc1cc(Cl)c(C(=O)N[C@@H](CN[C@H]2CC[C@@H](N)CC2)Cc2ccc(C#N)cc2)cc1-c1ccc(CN[C@H](C)c2ccc(C)cc2)o1 — remaining activity (enzyme activity, inhibitor; 1 µM): 98%
FC(F)(F)Oc1cccc(-c2cnc3ccc(-c4ccncc4)nn23)c1 — activity vs control (enzyme activity, inhibitor, radiometric; 5 µM): 77%
CNC(=O)Nc1ccc2c(c1)[C@@]1(CC2)OC(=O)N(CC(=O)N(Cc2ccc(F)cc2)[C@@H](C)C(F)(F)F)C1=O — remaining binding (cell-free assay, competition with immobilised ligand; 1 µM): 100%
Cc1ccc(C(=O)Nc2ccc(CN3CCN(C)CC3)c(C(F)(F)F)c2)cc1C#Cc1cnc2cccnn12 — remaining activity (enzyme activity, inhibitor; 23.5 nM): 61%
COc1cc(Nc2cnc(C#N)c(O[C@H](C)CN(C)C)n2)ncc1-c1cnn(C)c1 — remaining activity (enzyme activity, inhibitor, radiometric; 1 µM): 109%
Oc1cccc(-c2nc(N3CCOCC3)c3oc4ncccc4c3n2)c1 — remaining activity (enzyme activity, inhibitor; 10 µM): 104%
O=C1Nc2ccc(Cl)cc2C1=Cc1cc(Cl)c(O)c(Cl)c1 — remaining signal (cell-free assay; 0.5 µM): 83.6%
CCN(CC)CCNC(=O)c1c(C)[nH]c(/C=C2\C(=O)Nc3ccc(F)cc32)c1C — inhibition (enzyme activity, inhibitor; 0.3 µM): 53%
COc1cc2c(Nc3ccc(Br)cc3F)ncnc2cc1OCC1CCN(C)CC1 — remaining signal (cell-free assay; 0.5 µM): 94.4%
N#Cc1ccc(Nc2ccc3[nH]c(=O)[nH]c3c2)c(Cl)c1 — remaining binding (cell-free assay, competition with immobilised ligand; 1 µM): 95%
Clc1ccc(Nc2nnc(Cc3ccncc3)c3ccccc23)cc1 — remaining signal (cell-free assay; 0.5 µM): 83.7%
CC(C)(O)[C@H]1CC[C@H](Nc2ccc3ncc(-c4cccc(C(F)(F)F)c4)n3n2)CC1 — remaining activity (enzyme activity, inhibitor; 1 µM): 86.3%
Cc1noc([C@H]2C[C@@H](c3ccc(C(F)(F)F)cc3)CN(C(=O)N3CCS(=O)(=O)C3)C2)n1 — remaining binding (cell-free assay, competition with immobilised ligand; 1 µM): 100%
Nc1nc(NC2CCCCC2)sc1C(=O)c1ccccc1 — remaining activity (enzyme activity, inhibitor; 10 µM): 70%
CNC(=O)c1cc(Oc2ccc(NC(=O)Nc3ccc(Cl)c(C(F)(F)F)c3)cc2)ccn1 — inhibition (enzyme activity, inhibitor; 10 µM): 13%
CC(C)(C)c1nc2c3cc[nH]c(=O)c3c3cc(F)ccc3c2[nH]1 — remaining signal (cell-free assay; 0.5 µM): 5.23%
CN1CC(Oc2cnc(C#N)cc2-c2ccn3nc(NC(=O)C4CC4)cc3c2)C1 — inhibition (enzyme activity, inhibitor; 1 µM): 10%
CN(c1ncccc1CNc1nc(Nc2ccc3c(c2)CC(=O)N3)ncc1C(F)(F)F)S(C)(=O)=O — inhibition (enzyme activity, inhibitor; 1 µM): 90.4%
C[C@H](c1cccc(C#N)c1)n1cc(Cl)cc(C(N)=O)c1=N — remaining binding (cell-free assay, competition with immobilised ligand; 1 µM): 74%
O=C1NC(=O)c2cc(Nc3ccc(F)cc3)c(Nc3ccc(F)cc3)cc21 — remaining signal (cell-free assay; 0.5 µM): 92%
CO[C@@H](C)c1c(Nc2ccc([C@@H](N(C)C(=O)C3CCS(=O)(=O)CC3)C(F)(F)F)cc2)cnc2cc(Cl)nn12 — remaining binding (cell-free assay, competition with immobilised ligand; 1 µM): 52%
Nc1nc(Nc2ccccc2)sc1C(=O)c1c(F)cccc1F — remaining activity (enzyme activity, inhibitor; 10 µM): 47%
COc1cc2ncnc(Nc3ccc(Oc4ccccc4)cc3C)c2cc1OC — inhibition (enzyme activity, inhibitor; 1 µM): 0%
CC/C(=N\NC(=O)NCc1cccc(O)c1)c1ccc(O)c(C)c1O — inhibition (enzyme activity, inhibitor; 0.1 µM): 0.7%
CCC(=O)N[C@H]1CC[C@@H](C(=O)N(C)c2ccc(-c3nc4ccccc4o3)cc2)C1 — remaining binding (cell-free assay, competition with immobilised ligand; 1 µM): 94%
Cc1ccc(Nc2nccc(N(C)c3ccc4c(C)n(C)nc4c3)n2)cc1S(N)(=O)=O — inhibition (enzyme activity, inhibitor; 10 µM): 16%
Cc1sc(C(=O)NC2COC2)cc1-n1cc(NC(=O)Nc2c(F)cccc2Cl)cn1 — remaining activity (enzyme activity, inhibitor; 10 µM): 103%
